Data set [1] has as its system Staphylococcus epidermidis. As to the kind of experiment: Antibacterial activity against methicillin-sensitive Staphylococcus epidermidis after 16 hrs by NCCLS agar dilution method. The class given is functional. Put shortly: (§1)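 Agar dilution MIC. Stocks were 320 μg/mL in 50% aqueous DMSO, 2-fold serially diluted in sterile water, then diluted 10-fold into Mueller–Hinton agar to give 16–0.03125 μg/mL final. Organisms were grown in MH broth at 35 °C for 8 h and adjusted to 0.5 McFarland. They were spotted onto drug-containing plates with a multipoint inoculator and incubated at 35 °C for 16 h. Linezolid was the positive control.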

Another data set deals with Streptococcus pneumoniae. As to the kind of experiment: Antibacterial activity against penicillin-resistant Streptococcus pneumoniae after 16 hrs by NCCLS agar dilution method. The class given is functional. A digest of the protocol:
as §1

The subject of data set [2] is Staphylococcus epidermidis. In words: Antibacterial activity against linezolid-resistant Staphylococcus epidermidis after 16 hrs by NCCLS agar dilution method. The class given is functional. A digest of the protocol:
as §1

The subject of data set [3] is Staphylococcus aureus. As to the kind of experiment: Antibacterial activity against Staphylococcus aureus ATCC 29213 after 16 hrs by NCCLS agar dilution method. The class given is functional. The note with it: ATCC 29213, 16 h. A digest of the protocol:
as §1

The subject of data set [4] is Staphylococcus aureus. As to the kind of experiment: Antibacterial activity against methicillin-sensitive Staphylococcus aureus after 16 hrs by NCCLS agar dilution method. The class given is functional. A digest of the protocol: as §1
The test system of data set [5] is Enterococcus faecalis. As to the kind of experiment: Antibacterial activity against linezolid-resistant Enterococcus faecalis after 16 hrs by NCCLS agar dilution method. The class given is functional. A digest of the protocol: as §1
Data set [6] concerns Enterococcus faecalis. As to the kind of experiment: Antibacterial activity against Enterococcus faecalis after 16 hrs by NCCLS agar dilution method. The class given is functional. Put shortly: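 Agar dilution MIC per NCCLS, 6 E. faecalis strains. Stock was 320 μg/mL in 50% water/DMSO, serially 2-fold diluted in sterile water, then 10-fold into Mueller–Hinton agar to give 16–0.03125 μg/mL final. Inocula came from MH broth cultures grown 8 h at 35 °C, adjusted to 0.5 McFarland and spotted by multipoint inoculator. Plates were read after 16 h at 35 °C.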

Data set [7] has as its system Staphylococcus aureus. As to the kind of experiment: Antibacterial activity against methicillin-resistant Staphylococcus aureus after 16 hrs by NCCLS agar dilution method. The class given is functional. Put shortly: as §1
In data set [8] the test system is Staphylococcus epidermidis. As to the kind of experiment: Antibacterial activity against methicillin-resistant Staphylococcus epidermidis after 16 hrs by NCCLS agar dilution method. The class given is functional. Put shortly: as §1
In the next data set the test system is Enterococcus faecium. In words: Antibacterial activity against linezolid-resistant Enterococcus faecium after 16 hrs by NCCLS agar dilution method. The class given is functional. A digest of the protocol:
as §1

The test system of data set [9] is Staphylococcus aureus. As to the kind of experiment: Antibacterial activity against linezolid-resistant Staphylococcus aureus after 16 hrs by NCCLS agar dilution method. The class given is functional. Put shortly: as §1
A short description of data set [10]: Aqueous solubility of the compound. The note with it: aqueous (not further specified).
Data set [11] can be described thus: Elimination half life in Sprague-Dawley rat at 10 mg/kg, iv by LC-MS analysis. The class given is ADME, organism-based. The arrangement: dose 10 mg/kg, route intravenous. The note with it: in vivo, read-out: beta t1/2 (converted). Put shortly:
(§2)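 Rats were dosed orally or by intravenous injection. For prodrugs, all parameters were based on the active parent antibacterial detected in plasma, and each prodrug dose was also given as an equivalent parent dose. Parameters were Cmax, Tmax, elimination T1/2, AUC from the concentration–time curve, clearance and oral bioavailability F.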

Data set [12] in a line: AUC in Sprague-Dawley rat at 10 mg/kg, iv by LC-MS analysis. The class given is ADME, organism-based. The arrangement: dose 10 mg/kg, route intravenous. The note with it: plasma. Put shortly:
(§3)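 Rats dosed orally or by intravenous injection. AUC is the area under the plasma concentration–time curve. For the prodrug entries, all PK values were based on the amount of the active parent antibacterial detected, not the administered prodrug.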

The nature of data set [13]: Oral bioavailability in Sprague-Dawley rat at 15 mg/kg. The class given is ADME, organism-based. The note with it: in vivo. Put shortly: as §2
A short description of data set [14]: Cmax in Sprague-Dawley rat at 15 mg/kg, po by LC-MS analysis. The class given is ADME, organism-based. Further details: dose 15 mg/kg, route oral. The note with it: in vivo. A digest of the protocol:
as §2

Data set [15] in a line: AUC in Sprague-Dawley rat at 15 mg/kg, po by LC-MS analysis. The class given is ADME, organism-based. Further details: dose 15 mg/kg, route oral. The note with it: plasma. A digest of the protocol:
as §3

Data set [16] in a line: Clearance in Sprague-Dawley rat at 10 mg/kg, iv by LC-MS analysis. Further details: dose 10 mg/kg, route intravenous. The class given is ADME, organism-based. The note with it: in vivo. Put shortly:
as §2

Data set [17] is described as follows: Elimination half life in Sprague-Dawley rat at 15 mg/kg, po by LC-MS analysis. The note with it: in vivo, read-out: beta t1/2 (converted). Further details: dose 15 mg/kg, route oral. The class given is ADME, organism-based. Put shortly:
as §2

A short description of data set [18]: Tmax in Sprague-Dawley rat at 15 mg/kg, po by LC-MS analysis. The class given is ADME, organism-based. Further details: dose 15 mg/kg, route oral. The note with it: in vivo. Put shortly:
as §2

SMILES strings stand for the structures. Converted amounts (≈) assume the structure as drawn.

Regarding `O=C1O[C@@H](CO)[C@@H]2COc3cc(-c4ccc(Cn5cncn5)nc4)ccc3N12`, the MIC in data set [1] was 0.5 µg/mL (≈ 1.32 µM); against Streptococcus pneumoniae, 0.5 µg/mL (≈ 1.32 µM); in [2], 8 µg/mL (≈ 21.1 µM); in the data set with Staphylococcus aureus [3], 1 µg/mL (≈ 2.64 µM); with Staphylococcus aureus [4] it was 0.5 µg/mL (≈ 1.32 µM); with Enterococcus faecalis [5] it was 8 µg/mL (≈ 21.1 µM). The MIC came out at 1 µg/mL (≈ 2.64 µM) in the data set with Enterococcus faecalis [6]; 0.5 µg/mL (≈ 1.32 µM) in the data set with Staphylococcus aureus [7]; 0.5 µg/mL (≈ 1.32 µM) in [8]; 8 µg/mL (≈ 21.1 µM) in the data set with Enterococcus faecium; 16 µg/mL (≈ 42.2 µM) against Staphylococcus aureus [9].

For `CN1C[C@H](c2ccc(-c3ccc4c(c3)OC[C@H]3[C@H](CO)OC(=O)N43)cn2)OC1=O`, the MIC in data set [1] was 0.5 µg/mL (≈ 1.26 µM); in the data set on Streptococcus pneumoniae, 2 µg/mL (≈ 5.03 µM); against Staphylococcus aureus [4], 1 µg/mL (≈ 2.52 µM); in the data set with Enterococcus faecalis [6] it was 2 µg/mL (≈ 5.03 µM); with Staphylococcus aureus [7] it was 1 µg/mL (≈ 2.52 µM); in data set [8], 1 µg/mL (≈ 2.52 µM).

With `O=C1OC(COP(=O)([O-])[O-])CN1c1ccc(-c2ccc3c(c2)OC[C@H]2[C@H](CO)OC(=O)N32)cn1.[Na+].[Na+]` (stereo not given in full), the concentration in solution in data set [10] (solubility) came to 534 mg/mL. Moreover, the results for the half-life in data set [11] and in [17] were 1 h and 1.61 h, respectively. The AUC in [12] worked out at 4000 ng·h/mL; in data set [15], 1230 ng·h/mL. Besides, the bioavailability in [13] came out at 19.7%. The molecule also came in with a Cmax in data set [14] of 650 ng/mL. For the same molecule, the clearance in data set [16] is 33.8 mL/min/kg. For the same molecule, the Tmax in data set [18] was 0.25 h.

Consider `O=C1OCCN1c1ccc(-c2ccc3c(c2)OC[C@H]2[C@H](CO)OC(=O)N32)cn1`, for which the MIC is 0.5 µg/mL (≈ 1.3 µM) in data set [1]; 0.5 µg/mL (≈ 1.3 µM) in the data set with Streptococcus pneumoniae; 2 µg/mL (≈ 5.22 µM) in data set [2]; 0.5 µg/mL (≈ 1.3 µM) in the data set on Staphylococcus aureus [3]; 0.5 µg/mL (≈ 1.3 µM) against Staphylococcus aureus [4]; 4 µg/mL (≈ 10.4 µM) against Enterococcus faecalis [5]. Besides, the MIC in the data set with Enterococcus faecalis [6] was found to be 1 µg/mL (≈ 2.61 µM); against Staphylococcus aureus [7] it was 0.5 µg/mL (≈ 1.3 µM); in data set [8], 0.5 µg/mL (≈ 1.3 µM); in the data set with Enterococcus faecium it was 4 µg/mL (≈ 10.4 µM); against Staphylococcus aureus [9], 16 µg/mL (≈ 41.7 µM).

`Cc1cc(C#N)ncc1-c1ccc2c(c1)OC[C@H]1[C@H](CO)OC(=O)N21`: the MIC in [1] turned out to be 0.25 µg/mL (≈ 0.741 µM); against Streptococcus pneumoniae, 1 µg/mL (≈ 2.96 µM); with Staphylococcus aureus [4], 0.25 µg/mL (≈ 0.741 µM); against Enterococcus faecalis [6] it was 4 µg/mL (≈ 11.9 µM); against Staphylococcus aureus [7] it was 0.25 µg/mL (≈ 0.741 µM); in data set [8], 0.25 µg/mL (≈ 0.741 µM).

For `O=C1O[C@@H](CO)[C@@H]2COc3cc(-c4ccc(C(O)CO)nc4)ccc3N12` (stereo not given in full), the MIC in [1] amounted to 0.5 µg/mL (≈ 1.4 µM); against Streptococcus pneumoniae, 0.5 µg/mL (≈ 1.4 µM); in [2] it was 8 µg/mL (≈ 22.3 µM); against Staphylococcus aureus [3] it was 0.5 µg/mL (≈ 1.4 µM); against Staphylococcus aureus [4], 0.5 µg/mL (≈ 1.4 µM); against Enterococcus faecalis [5], 4 µg/mL (≈ 11.2 µM). Moreover, the minimum inhibitory concentration (MIC) worked out at 1 µg/mL (≈ 2.79 µM) against Enterococcus faecalis [6]; 0.5 µg/mL (≈ 1.4 µM) with Staphylococcus aureus [7]; 0.5 µg/mL (≈ 1.4 µM) in data set [8]; 4 µg/mL (≈ 11.2 µM) in the data set on Enterococcus faecium; 16 µg/mL (≈ 44.6 µM) in the data set with Staphylococcus aureus [9].

Turning to `Cn1nnc(-c2ccc(-c3ccc(N4C[C@H](CO)OC4=O)cc3F)cn2)n1` [TEDIZOLID], the MIC in data set [2] came to 2 µg/mL (≈ 5.4 µM); in the data set with Staphylococcus aureus [3], 0.25 µg/mL (≈ 0.675 µM); with Enterococcus faecalis [5] it was 2 µg/mL (≈ 5.4 µM); with Enterococcus faecium, 2 µg/mL (≈ 5.4 µM); with Staphylococcus aureus [9], 8 µg/mL (≈ 21.6 µM).

As to `CN1CCN(c2ccc(-c3ccc4c(c3)OC[C@H]3[C@H](CO)OC(=O)N43)cn2)C1=O`, the MIC in [1] came out at 2 µg/mL (≈ 5.05 µM); against Streptococcus pneumoniae it was 4 µg/mL (≈ 10.1 µM); in the data set on Staphylococcus aureus [4], 2 µg/mL (≈ 5.05 µM); in the data set with Enterococcus faecalis [6] it was 8 µg/mL (≈ 20.2 µM); in the data set on Staphylococcus aureus [7] it was 2 µg/mL (≈ 5.05 µM); in data set [8], 4 µg/mL (≈ 10.1 µM).

The values are drawn from ChEMBL document CHEMBL2321795, “Solubility-driven optimization of (pyridin-3-yl) benzoxazinyl-oxazolidinones leading to a promising antibacterial agent” (J Med Chem, 2013).
